In ChEMBL document CHEMBL1134147, “3-Arylpiperidines as potentiators of existing antibacterial agents” (Bioorg Med Chem Lett, 2001):
Values after ≈ are worked out from the molar mass of the structure shown. Residues, ends and D or L forms follow the SMILES beside them. *: point of attachment. βNA = c1ccc2cc(N*)ccc2c1

Key:
[1] = tested on: Staphylococcus aureus; assay: Antibacterial activity against Staphylococcus aureus strain ATCC 29213; assay type: functional
[2] = tested on: Escherichia coli; assay: Inhibitory activity against accumulation of [14C]-labeled Linezolid within wild-type Escherichia coli K12 cells; assay type: functional, cell-based; settings: K-12, K12
How it was run: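 E. coli K12 grown at 37 °C in LB + 0.2% glucose, rinsed twice, resuspended to OD530 8.0 in 50 mM KPO4 pH 7.0, 1 mM MgSO4, 0.2% glucose. Preincubated 10 min at 37 °C, inhibitor added for 30 min, then 14C-linezolid (30 µM final) 15 min. Cells spun through an oil cushion and scintillation counted. IC50 is half-maximal accumulation relative to 100 µM CCCP control.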

[3] = tested on: Escherichia coli; assay: Antibacterial activity against Escherichia coli strain ATCC 25922; assay type: functional

Compound | MIC [1] | IC50 [2] | MIC [3]
Clc1ccc(Cl)c(CCC2CCCNC2)c1 (configuration not stated) | 64 µg/mL (≈ 248 µM) | 195 µM | 128 µg/mL (≈ 496 µM)
Cl.F[C@@H]1CCNC[C@H]1CCc1cc(Br)ccc1Cl | 64 µg/mL | 90 µM | 64 µg/mL
Cl.FC1=C(Cc2cc(Br)ccc2Cl)CNCC1 | > 128 µg/mL | 480 µM | 128 µg/mL
Cl.Clc1ccc(Br)cc1CCC1CCCNC1 (configuration not stated) | 64 µg/mL | 185 µM | 128 µg/mL
Cl.OC1CCNC[C@@H]1Cc1cc(Br)ccc1Cl (some centres not stated) | > 128 µg/mL | > 900 µM | > 256 µg/mL
Cl.O[C@H]1CCNC[C@@H]1Cc1cc(Br)ccc1Cl | > 128 µg/mL | > 900 µM | > 256 µg/mL
Cl.Clc1ccc(Br)cc1CC1=CCCNC1 | 128 µg/mL | 600 µM | 256 µg/mL
Cl.F[C@H]1CCNC[C@@H]1Cc1cc(Br)ccc1Cl | > 125 µg/mL | > 900 µM | 256 µg/mL
Cl.O=C1CCNCC1Cc1cc(Br)ccc1Cl (configuration not stated) | > 128 µg/mL | > 900 µM | > 256 µg/mL
F[C@H]1CCNC[C@@H]1CCCc1cc(Br)ccc1Cl |  | 400 µM | 
c1ccc(CCC2CCCNC2)cc1 (configuration not stated) | > 128 µg/mL | > 900 µM | > 128 µg/mL
Cl.Clc1ccc(Br)cc1/C=C/C1CCCNC1 (configuration not stated) | 32 µg/mL | 140 µM | 64 µg/mL
N#Cc1ccc(CCC2CCCNC2)cc1 (configuration not stated) | > 128 µg/mL | > 900 µM | > 128 µg/mL
CCOc1ccc(CCC2CCCNC2)cc1 (configuration not stated) | > 128 µg/mL | > 900 µM | > 128 µg/mL
Cc1ccc(C)c(CCC2CCCNC2)c1 (configuration not stated) | > 128 µg/mL | > 900 µM | > 128 µg/mL
COc1ccccc1-c1ccc(CCC2CCCNC2)c(Cl)c1 (configuration not stated) | 32 µg/mL (≈ 97 µM) | > 900 µM | 64 µg/mL (≈ 194 µM)
Clc1ccc(CCC2CCCNC2)cc1Cl (configuration not stated) | 128 µg/mL (≈ 496 µM) | 200 µM | 128 µg/mL (≈ 496 µM)
Clc1cccc(Cl)c1CCC1CCCNC1 (configuration not stated) | > 128 µg/mL | 290 µM | > 128 µg/mL
FC(F)(F)c1cc(CCC2CCCNC2)cc(C(F)(F)F)c1 (configuration not stated) | 64 µg/mL (≈ 197 µM) | 300 µM | 64 µg/mL (≈ 197 µM)
N=C(N)NCCC[C@H](NC(=O)[C@@H](N)Cc1ccccc1)C(=O)Nc1ccc2ccccc2c1 [PABETAN] (H-Phe-Arg-βNA) |  | 730 µM | 256 µg/mL (≈ 573 µM)
